Assay outcomes deposited in PubChem by Broad Institute.
EWS-Fli inh: EWS/Fli transcriptional activity inhibition | A673 NR0B1-luciferase reporter, viability-normalised | inhibition, % at 12.6 µM | 350,000 compounds, 0.67% hits | AID 651661;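 active means mean inhibition of at least 50% after viability correction, with every replicate also passing that limit; inconclusive means mean reaches 50% but only one of two replicates passes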;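 further: firefly luciferase signal divided by Alamar Blue viability fluorescence both relative to DMSO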
F508del corr: CFTR F508del correction in bronchial cells; activity (quench increase), % at 7.58 µM; 350,000 compounds, 0.36% hits; CFBE cells, YFP halide quenching; stimulated with forskolin plus potentiator P3; % fluorescence drop versus neutral controls;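 active means mean added fluorescence quench of at least 8% versus neutral control, with both replicates also reaching 8%; inconclusive means only one of the mean or replicate conditions met; inactive means mean below 8% and not both replicates reaching 8%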;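 further: cells transiently co-express mutant CFTR-F508del with the halide-sensitive YFP; corrector assay measuring rescue of mutant channel to the surface after 24 h compound exposure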
PGC1a acetyl inh: modulators of PGC1a acetylation; U2OS PGC1a acetylation, AlphaScreen anti-acetyl-lysine; with virally co-expressed GCN5 acetyltransferase; inhibition, % at 15.6 µM; 350,000 compounds, 0.17% hits; AID 651687;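 active means every replicate shows inhibition of at least 40%; inconclusive means mean inhibition at least 40% but some replicate below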;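 further: 0% = neutral control wells and 100% = positive control wells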
PAX8 inh HTS: inhibitors of PAX8 transcriptional activity in RMG-I cells | RMG-I TPO-luciferase reporter, SteadyGlo, 24 h | inhibition, % at 12.6 µM | 360,000 compounds, 1.2% hits;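 active means mean replicate inhibition at least 60% with every replicate also reaching 60%; inconclusive means only one of the two criteria is met; inactive means mean below 60% and not all replicates reaching 60%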;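 further: luciferase light reporting Pax8 driven TPO promoter activity; plate controls were median of neutral control wells for no effect and mitoxantrone controls for full effect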
HIV Env fusion: blocks HIV Env-driven cell-cell fusion; HeLa-JRFL Env/CEM21 cell fusion, luciferase; inhibition, % at 12.3 µM; 360,000 compounds, 1.1% hits;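 active means mean replicate inhibition score of at least 50 and every replicate individually at or above 50; inconclusive means only one of the two criteria met; inactive means mean below 50 and not all replicates reaching 50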;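 further: 0% = plate neutral controls and 100% = maraviroc near 300 nM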
FN deposition inh: fibronectin deposition inhibition; inhibition, % at 12.6 µM; AID 743247; 350,000 compounds, 0.086% hits; AH1F fibroblasts, Alexa488-fibronectin deposition fluorescence, overnight;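 active means mean inhibition across replicates of 30% or more, regardless of how many single replicates reach that level; inconclusive means mean under 30% yet at least half of replicates reach 30%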;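 further: positive control wells lacked labelled fibronectin entirely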
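material = AH1F fibroblast monolayer depositing Alexa488-labelled fibronectin into matrix | amount = 10000 AH1F cells/well | buffer or medium = DMEM plus 2% serum, read in PBS | incubation = 1 h cell adhesion before compound, then overnight fibronectin incubation | detection = fluorescence at 485 nm excitation, 525 nm emission | evaluation = percent inhibition as loss of matrix-bound fibronectin fluorescence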
DNA binding: small molecule DNA binding by fluorescence polarization; shares compounds with EWS-Fli inh; AC35, µM (titrated, usually from 68 µM), for inactives: at the highest dose activity change, negative = DNA binding; AID 720586; salmon sperm DNA acridine orange fluorescence polarization; 640 compounds, 2% hits;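 active means fitted curve reaches a 35% signal fall AC35 below twice the sample's top valid tested dose, actives reach about 48 µM in these data; inactive means the rest, including activity in the rising direction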;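 further: lower polarization ratio signals compound binding to DNA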
Starred values were filed as active, the others as inactive; ? = inconclusive; / = not tested or not shown; [ ] = remark or other dose. The list is not random: actives were taken first. Their share in the collection is about 2.3%.

SMILES	EWS-Fli inh	F508del corr	PGC1a acetyl inh	PAX8 inh HTS	HIV Env fusion	FN deposition inh	DNA binding
Cc1ccc(S(=O)(=O)N(C)C[C@H]2OCCCC[C@@H](C)Oc3ccc(NC(=O)Nc4cccc5ccccc45)cc3C(=O)N([C@H](C)CO)C[C@@H]2C)cc1	-9	0	7	-12	30[16.7 µM]	0	/
Cc1nc2c(OCc3ccc(F)cc3)cccn2c1N(C)C(=O)CCC1CCCC1	14	2	-9	10	26	-4	/
COC(=O)C[C@@H]1CC[C@H]2[C@H](COc3ccc(NC(=O)Nc4ccc(C#N)cc4)cc3C(=O)N2C)O1	87*	3	8	-2	18[16.7 µM]	-13	5%
C[C@H]1CN([C@@H](C)CO)C(=O)c2cc(-c3ccc(F)cc3)cnc2O[C@H]1CN(C)C(=O)c1ccccc1F	0	-1	5	/	-13[16.7 µM]	1	/
CCCNC(=O)N1CC2(CN(S(=O)(=O)CC)C2)c2c(n(C)c3cc(OC)ccc23)[C@@H]1CO	5	-1	-7	1	/	/	/
CC(c1ccccc1)n1c(SCC(=O)N2CC(=O)Nc3ccccc32)nc2ccccc2c1=O (stereo unspecified)	/	/	/	20	5	2	/
C[C@H]1c2cccc(O)c2C(O)=C2C(=O)[C@]3(O)C(O)=C(C(N)=O)C(=O)[C@@H](N(C)C)[C@@H]3[C@@H](O)[C@@H]21	/	/	6	/	/	/	/
N=c1ccn2c(n1)O[C@H]1[C@H](O)[C@@H](CO)O[C@H]12	53*	5	/	49	24	3	-18%
O=C(N[C@H]1CC[C@@H](CCNS(=O)(=O)c2ccc(F)cc2)O[C@H]1CO)C1CCOCC1	3	2	13	10	-8[16.7 µM]	/	/
Cc1ccc(OCCNC(=O)c2cccc(S(=O)(=O)NCc3ccccc3)c2)cc1	56*	10*	-3	24	1	12	-11%
C(=N\Nc1nc2ccccc2[nH]1)/c1ccccn1	70*	0	/	62*	20	13	0%
O=C(O)[C@H]1CC=C[C@H]2CCN(Cc3ccc(Cl)c(Cl)c3)C(=O)[C@@H]12	0	0	13	-1	-18	/	/
Cc1nc(N)nc(N)c1/C=C/C(C)(C)c1ccc(Cl)cc1	59*	0	-7	68*	30	19	-6%
C(=N\Nc1ccc2ccccc2n1)/c1ccc2c(c1)OCCO2	86*	4	-2	73*	?	-14	-14%
O=C(C[C@H]1CC[C@@H]2[C@H](COC[C@@H](O)CN2Cc2nccs2)O1)NCc1ccccc1F	2	1	-2	-8	/	-8	/
Cc1ccc(-c2nc(-c3ccccc3)no2)c(Cl)c1	84*	2	-3	-12	1	9	/
Cc1ccccc1COC(=O)c1cc([N+](=O)[O-])ccc1N1CCOCC1	/	-4	/	24	23	4	/
CCC(=O)NC(c1ccc(C)cc1)c1cc([N+](=O)[O-])c2cccnc2c1O (stereo unspecified)	/	/	7	12	26	0	/
CC1CC(=O)NN=C1c1ccc(N(C)C)c([N+](=O)[O-])c1 (stereo unspecified)	/	/	3	/	73*	1	/
Cc1nc([N+](=O)[O-])c(Br)n1CC(=O)c1ccc(Br)cc1	/	/	64*	40	24	7	/
CC(=O)N(C)c1ccc(OCC(O)Cn2c(C)nc3ccccc32)cc1 (stereo unspecified)	14	-4	/	21	-11	6	/
Cc1ccccc1-c1ccc(C2[C@@H]3CN(C(=O)C4CCCC4)C[C@H]2N3)cc1 (stereo partly specified)	2	-1	-7	/	/	-10	/
C[C@]1(C(=O)NCc2cc(F)cc(C(F)(F)F)c2)C=C[C@@H](Cc2ccccc2)N1C(=O)c1ccccc1	2	1	/	18	56*	-8	/
C[C@@H]1CCCCO[C@H](CN(C)Cc2ccc(C(=O)Nc3ccccc3N)cc2)[C@@H](C)CN([C@H](C)CO)C(=O)c2cc(NS(=O)(=O)c3ccc(F)cc3)ccc2O1	61*	3	-7	52	5[16.7 µM]	-25	-10%
CN(C)C(=S)N=Nc1[nH]c2ccccc2c1O	61*	-3	/	-78	-9	1	-7%
CCNC(=O)C[C@H]1CC[C@H]2[C@H](COc3ccc(NC(=O)c4ccc(C(F)(F)F)cc4)cc3C(=O)N2C)O1	-3	5	-5	-7	-13[16.7 µM]	16	/
